Experimental findings from ChEMBL document CHEMBL1141427, “Antifungal amides from Piper scutifolium and Piper hoffmanseggianum” (2007) are described below.

The test system of experiment [1] is Cladosporium sphaerospermum. The experiment in a line: Antifungal activity against Cladosporium sphaerospermum after 72 hrs. It counts as functional. A digest of the protocol:
(§1)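 TLC bioautography: compounds applied to TLC plates, sprayed with a fungal spore suspension in glucose and salt solution, incubated 72 h in darkness in a moistened chamber at 25 °C. Clear inhibition zones against a dark background read as the minimum amount (µg) inhibiting growth on the plate. Strains: C. cladosporioides SPC 140, C. sphaerospermum SPC 491. Nystatin and miconazole positive controls; ampicillin and chloramphenicol negative controls.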

In experiment [2] the test system is Cladosporium cladosporioides. The experiment in a line: Antifungal activity against Cladosporium cladosporioides after 72 hrs. Format: functional. The method, boiled down: as §1

`CC(=O)OC(C)(C)CNC(=O)/C=C/C=C/c1ccc2c(c1)OCO2` [CORCOVADINE]: the MIC in experiment [1] and in experiment [2] was 1 µg each time.

As for `CC(=O)OC(C)(C)CNC(=O)/C=C\C=C/c1ccc2c(c1)OCO2` [ISOCORCOVADINE], the MIC in experiment [1] was 1 µg; in experiment [2] it was 2.5 µg.

As to `CC(C)CNC(=O)/C=C\C=C/c1ccc2c(c1)OCO2` [ISOPIPERLONGUMININE], the MIC in experiment [1] and in experiment [2] was 0.25 µg throughout.

Regarding `Clc1ccc(COC(Cn2ccnc2)c2ccc(Cl)cc2Cl)c(Cl)c1` (stereo not drawn) [MICONAZOLE], the MIC in experiment [1] and in experiment [2] was 1 µg in each case.

Take `CC(C)CNC(=O)/C=C/C=C/c1ccc2c(c1)OCO2` [PIPERLONGUMININE]: the MIC in experiment [1] and in experiment [2] was 1 µg in each case.

`COc1c(OC)c(OC)c2c3c(cc4ccccc42)NC(=O)c13` [PIPEROLACTAM C]: the MIC in experiment [1] was determined as 50 µg; in experiment [2], 5 µg.

For the molecule `COc1ccc(C/C=C/C=C/C(=O)NCC(C)C)cc1` [PIPEROVATINE], the MIC in experiment [1] and in experiment [2] was 1 µg in each case.

As for `CC(C)CNC(=O)/C=C/C=C\c1ccc2c(c1)OCO2` [SCUTIFOLAMIDE A], the MIC in experiment [1] and in experiment [2] was 5 µg throughout.

Regarding NYSTATIN, the MIC in experiment [1] and in experiment [2] was 1 µg throughout.
